The list is not random: actives were taken first. Their share in the collection is about 1.4%.
FXIIa inh – human FXIIa protease inhibitors, primary screen, biochemical, 1536-well; Coagulation factor XII (Homo sapiens), P00748; purified FXIIa, Boc-QGR-AMC fluorogenic substrate, 2 h; inhibition, % at 5 µM; 220,000 tested, 0.3% active; AID 800, 2007; in the data active means inhibition above about 40%;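 further: 0% = enzyme with no compound and 100% = blank without enzyme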
KLK5 inh – human KLK5 protease inhibitors, primary screen, biochemical, 1536-well; Kallikrein-5 (Homo sapiens), Q9Y337; recombinant hK5, fluorogenic AMC substrate cleavage; inhibition, % at 5 µM; 210,000 tested, 0.59% active; AID 873, 2007;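 active means inhibition of 40% or more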;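 further: 0% = enzyme controls without compound and 100% = no-enzyme blanks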
FXIa inh 1536 – human FXIa protease inhibitors, primary screen, biochemical, 1536-well; Coagulation factor XI (Homo sapiens), P03951; purified FXIa, Boc-Glu-Ala-Arg-AMC fluorogenic substrate; inhibition, % at 5 µM; 220,000 tested, 0.14% active;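 active means inhibition of at least 40%; inactive means inhibition below 40%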;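 further: fluorescence of freed AMC excited at 355 nm; 0% = enzyme without compound and 100% = no enzyme blank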
Target sequence (P03951 19-387 limits assumed): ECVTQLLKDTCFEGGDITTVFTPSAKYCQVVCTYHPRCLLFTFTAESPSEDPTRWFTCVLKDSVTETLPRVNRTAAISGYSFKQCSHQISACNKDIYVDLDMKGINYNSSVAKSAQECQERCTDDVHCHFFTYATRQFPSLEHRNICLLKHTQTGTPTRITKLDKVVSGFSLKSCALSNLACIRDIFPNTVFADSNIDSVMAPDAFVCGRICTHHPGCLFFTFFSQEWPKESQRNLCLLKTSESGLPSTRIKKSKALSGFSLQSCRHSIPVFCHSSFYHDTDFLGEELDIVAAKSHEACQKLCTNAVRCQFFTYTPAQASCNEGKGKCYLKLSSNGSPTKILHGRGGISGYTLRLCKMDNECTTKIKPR
Target sequence (P03951 388-625 limits assumed): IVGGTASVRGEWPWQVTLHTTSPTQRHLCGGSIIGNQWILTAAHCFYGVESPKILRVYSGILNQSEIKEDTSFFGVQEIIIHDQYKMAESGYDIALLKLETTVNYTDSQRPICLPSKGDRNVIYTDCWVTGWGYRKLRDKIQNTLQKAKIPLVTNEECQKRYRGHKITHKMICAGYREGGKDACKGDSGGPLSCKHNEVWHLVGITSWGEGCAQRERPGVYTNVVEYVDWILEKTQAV
Furin inh – human furin inhibitors, primary screen, biochemical, fluorescence intensity; P09958; purified furin, fluorogenic substrate cleavage; inhibition, % at 20 µM or 30 µM; 220,000 tested, 0.061% active; AID 463115, 2010; in the data active means inhibition above about 25%
m-calpain inh – inhibitors of pig calpain II, primary screen, biochemical, fluorogenic peptide substrate, 1536-well; purified calpain II, 30 min; inhibition, % at 16 µM; 220,000 tested, 0.37% active; AID 1236, 2008;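 active means inhibition above about 50%, limit read from the data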
Thrombin inh – human alpha-thrombin inhibitors, primary screen, counter-screen for coagulation protease inhibitor project, biochemical, 1536-well, fluorogenic AMC substrate; 220,000 tested, 0.26% active; Prothrombin (Homo sapiens), P00734; inhibition, % at 5 µM; AID 1046, 2008; Boc-VPR-AMC fluorogenic substrate cleavage;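 active means inhibition at or above 40%; inactive means inhibition below 40%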;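 further: 0% = enzyme with no compound and 100% = wells without enzyme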
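System: human alpha-thrombin protein; Compound dosing: one concentration per compound, 5 µM, with 0.2% DMSO; Timing: reaction at room temperature; Technique: AMC fluorescence, 355/460 nm; Controls: enzyme without compound as high, wells lacking enzyme as low.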
Numbers without * were called inactive.

Screening Cc1ccc2c(c1)CC1(CN2C)C(=O)OC2(CCCCC2)OC1=O returned FXIIa inh 14.4, KLK5 inh -20.2, FXIa inh 1536 15.0, Furin inh -6.0, m-calpain inh -9.0 and Thrombin inh 60.9*.
For Cn1c(N)c(C(=O)c2cc(-c3ccncc3)nc3ccccc23)c(=O)n(C)c1=O the results were FXIIa inh 4.2, KLK5 inh -0.1, FXIa inh 1536 -2.6, Furin inh -14.6, m-calpain inh -8.9 and Thrombin inh -4.0.
For OCc1nc2ccccc2n1/N=C/c1cccs1 the results were FXIIa inh 17.0, KLK5 inh 42.9*, FXIa inh 1536 15.8, Furin inh 1.8, m-calpain inh 20.6 and Thrombin inh 14.7.
N#CCC(=O)NNC(=S)Nc1ccccc1C(F)(F)F was read as FXIIa inh 9.3, KLK5 inh -15.0, FXIa inh 1536 1.3, Furin inh -15.6, m-calpain inh -11.0 and Thrombin inh 6.0.
CCn1nc(C)c(CNC(=O)c2cc(COc3ccc(F)cc3Cl)on2)c1C was read as FXIIa inh 43.1*, KLK5 inh 28.4, FXIa inh 1536 23.1, Furin inh -1.0, m-calpain inh 2.3 and Thrombin inh 28.6.
`COc1ccccc1NC(=O)c1sc2ncn(Cc3ccc(C)cc3)c(=O)c2c1C` gave FXIIa inh 17.4, KLK5 inh 30.0, FXIa inh 1536 29.1, Furin inh -13.6, m-calpain inh inactive and Thrombin inh 99.1*.
For CC(=O)c1cccc(NC(=O)c2csc(-n3nc(C)cc3C(F)(F)F)n2)c1 the results were FXIIa inh 20.9, KLK5 inh 55.5*, FXIa inh 1536 10.7, Furin inh -19.5, m-calpain inh -6.8 and Thrombin inh 19.4.
`C/C(=N\OC(=O)NC(C)C)c1sc(-c2ccccc2)nc1C` gave FXIIa inh 9.8, KLK5 inh 25.5, FXIa inh 1536 8.2, Furin inh -7.4, m-calpain inh 18.6 and Thrombin inh 1.8.
For CC(C)(O)C#Cc1ccc(C(=O)N2CCN(c3ccc(F)cc3)CC2)cc1 the results were FXIIa inh 4.2, KLK5 inh -0.7, FXIa inh 1536 -3.7, Furin inh -19.2, m-calpain inh -4.1 and Thrombin inh 5.9.
`CCOC(=O)c1c(NC(=O)CSc2nc3cc(Cl)ccc3s2)sc(C(C)=O)c1C` gave FXIIa inh 11.7, KLK5 inh -22.9, FXIa inh 1536 6.7, Furin inh -9.5, m-calpain inh -70.1 and Thrombin inh -1.0.
CCN(CC)C(=O)c1cc(-c2ccccc2OC)on1 was read as FXIIa inh 6.6, KLK5 inh -7.4, FXIa inh 1536 1.3, Furin inh -20.7, m-calpain inh -0.1 and Thrombin inh 2.0.
For COc1ccc(N(C(C)C(=O)NC2CCCCCC2)S(C)(=O)=O)cc1 (centres undefined) the results were FXIIa inh 12.9, KLK5 inh 61.8*, FXIa inh 1536 3.1, Furin inh 1.6, m-calpain inh 28.2 and Thrombin inh 28.3.
COc1ccc(Cl)cc1NC(=O)Nc1cn(C)nc1C was read as FXIIa inh 20.7, KLK5 inh 56.7*, FXIa inh 1536 44.6*, Furin inh -2.4, m-calpain inh 4.6 and Thrombin inh 6.2.
For CCCCCC1=NN2C(=O)CC(=O)N=C2S1 the results were FXIIa inh 6.5, KLK5 inh -0.6, FXIa inh 1536 -1.3, Furin inh -21.6, m-calpain inh 24.2 and Thrombin inh 0.9.
`O=C(O/N=C1\CCCCC1c1ccc([N+](=O)[O-])cc1[N+](=O)[O-])c1c(F)cccc1F` (centres undefined) gave FXIIa inh 15.5, KLK5 inh -3.6, FXIa inh 1536 6.8, Furin inh -21.0, m-calpain inh 63.0* and Thrombin inh 5.0.
Screening CC(C)(C)C1CCc2onc(C(=O)NCc3ccc(F)cc3)c2C1 (centres undefined) returned FXIIa inh 9.3, KLK5 inh 0.6, FXIa inh 1536 -2.6, Furin inh -19.8, m-calpain inh 51.8* and Thrombin inh -1.9.

Bioassay records (PubChem BioAssay)
